Source: ChEMBL document CHEMBL1127053, “3,4-Dimethyl-4-(3-hydroxyphenyl)piperidines: opioid antagonists with potent anorectant activity” (J Med Chem, 1993)

Assays:
Rattus norvegicus = assay: Tested for concentration required to reduce the food consumption by 20 % subcutaneously; assay type: functional
Outline: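 Obese Zucker rats, 3-4 months old, trained to eat only 8 am-4 pm. Groups of 4 (2 male, 2 female), with one saline control group daily. Compound in saline with 10% DMSO, given sc on 3 consecutive days, typical doses 5.0-0.08 mg/kg (0.02-20 in some cases). Intake measured over the first 4 h. ED20 from regression of the linear portion of the dose-response curve.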

[1] = molecular target: Kappa-type opioid receptor (Cavia porcellus, UniProt P41144); assay: Binding affinity towards kappa opioid receptor by displacement of [3H]EKC in guinea pig cortical tissue
Outline: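 Radioligand displacement. Kappa: [3H]EKC, guinea pig cortex, with fentanyl and DADL added to block mu/delta binding. Delta: [3H]DADL, rat brain homogenate.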

[2] = molecular target: Kappa-type opioid receptor (Mus musculus) (UniProt P33534); assay: Antagonist activity towards U50 488 induced kappa opioid receptor by mouse writhing assay at 2.5 mg/kg subcutaneously; assay type: functional, organism-based; design: dose 2.5 mg/kg
Outline: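 Mouse acetic acid writhing: 0.6% acetic acid ip, writhes counted for 10 min starting 5 min after injection. 5 mice/point, ≥5 doses varied 2-fold, each mouse used once. AD50 = antagonist dose reducing agonist-induced writhing inhibition to 50%.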

[3] = molecular target: Mu-type opioid receptor (Mus musculus) (UniProt P42866); assay: Antagonistic activity towards morphine induced mu-opioid receptor by mouse writhing assay at 1.25 mg/kg subcutaneously; assay type: functional, organism-based; design: dose 1.25 mg/kg
Outline: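 Mouse acetic acid writhing: 0.6% acetic acid ip, writhes counted for 10 min starting 5 min after injection. Agonist (morphine 1.25 mg/kg or U50,488 2.5 mg/kg) and antagonist given sc 20 min before acid. 5 mice/point, ≥5 doses varied 2-fold, each mouse used once. AD50 = antagonist dose reducing agonist-induced writhing inhibition to 50%.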

Mu-type opioid receptor = Mu-type opioid receptor (Rattus norvegicus, UniProt P33535); assay: Binding affinity towards mu-opioid receptor by the displacement of [3H]Nal in rat brain homogenates; assay type: tissue-based
[4] = molecular target: Kappa-type opioid receptor (Rattus norvegicus) (UniProt P34975); assay: Antagonism of bremazocine induced kappa receptor diuresis in rats at a concentration of 0.08 mg/kg subcutaneously; assay type: functional, organism-based; design: dose 0.08 mg/kg
Outline: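 Male Long-Evans hooded rats (350-500 g), reused no more than twice weekly. Bremazocine 0.08 mg/kg sc, test antagonist sc on the opposite side without delay. Rats housed in metabolism cages; urine volume recorded at 2 and 5 h. 3 rats/dose, doses varied 2-fold. AD50 = dose reducing cumulative 5-h induced urination by 50%.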

[5] = Rattus norvegicus, sc, read-out: ED50

Kappa-type opioid receptor (Mus musculus), sequence (P33534 whole entry): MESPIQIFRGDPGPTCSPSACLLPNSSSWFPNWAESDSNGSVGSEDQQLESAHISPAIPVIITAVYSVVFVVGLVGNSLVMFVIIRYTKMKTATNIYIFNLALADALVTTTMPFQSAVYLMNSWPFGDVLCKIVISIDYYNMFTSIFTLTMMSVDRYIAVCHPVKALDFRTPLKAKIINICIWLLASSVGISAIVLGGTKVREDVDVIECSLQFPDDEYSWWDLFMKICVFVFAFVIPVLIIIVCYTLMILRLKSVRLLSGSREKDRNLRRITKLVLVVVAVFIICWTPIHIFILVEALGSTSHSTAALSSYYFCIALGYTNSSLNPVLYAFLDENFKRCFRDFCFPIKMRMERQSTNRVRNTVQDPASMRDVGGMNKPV
Mu-type opioid receptor, sequence (P33535 whole entry): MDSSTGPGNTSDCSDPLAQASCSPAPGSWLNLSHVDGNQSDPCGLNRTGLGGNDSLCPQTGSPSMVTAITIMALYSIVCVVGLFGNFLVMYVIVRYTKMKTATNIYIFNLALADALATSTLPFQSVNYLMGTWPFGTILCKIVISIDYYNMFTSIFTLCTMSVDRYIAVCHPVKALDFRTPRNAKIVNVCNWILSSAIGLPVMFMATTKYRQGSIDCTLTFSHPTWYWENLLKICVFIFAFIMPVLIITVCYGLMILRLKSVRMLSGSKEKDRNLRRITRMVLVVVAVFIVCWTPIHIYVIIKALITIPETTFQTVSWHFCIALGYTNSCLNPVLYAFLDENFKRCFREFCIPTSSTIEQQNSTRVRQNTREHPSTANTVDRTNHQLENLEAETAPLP
Mu-type opioid receptor (Mus musculus), sequence (P42866 whole entry): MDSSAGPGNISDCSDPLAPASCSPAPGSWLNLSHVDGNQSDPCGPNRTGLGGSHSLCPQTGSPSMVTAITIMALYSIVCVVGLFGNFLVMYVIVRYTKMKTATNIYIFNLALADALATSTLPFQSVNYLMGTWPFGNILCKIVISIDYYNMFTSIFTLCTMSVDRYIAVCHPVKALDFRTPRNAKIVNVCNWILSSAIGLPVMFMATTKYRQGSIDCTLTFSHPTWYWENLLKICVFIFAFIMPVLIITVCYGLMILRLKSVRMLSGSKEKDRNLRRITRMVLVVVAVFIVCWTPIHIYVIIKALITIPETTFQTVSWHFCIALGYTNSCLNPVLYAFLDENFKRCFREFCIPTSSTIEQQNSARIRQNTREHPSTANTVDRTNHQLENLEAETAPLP
Kappa-type opioid receptor, sequence (P41144 whole entry): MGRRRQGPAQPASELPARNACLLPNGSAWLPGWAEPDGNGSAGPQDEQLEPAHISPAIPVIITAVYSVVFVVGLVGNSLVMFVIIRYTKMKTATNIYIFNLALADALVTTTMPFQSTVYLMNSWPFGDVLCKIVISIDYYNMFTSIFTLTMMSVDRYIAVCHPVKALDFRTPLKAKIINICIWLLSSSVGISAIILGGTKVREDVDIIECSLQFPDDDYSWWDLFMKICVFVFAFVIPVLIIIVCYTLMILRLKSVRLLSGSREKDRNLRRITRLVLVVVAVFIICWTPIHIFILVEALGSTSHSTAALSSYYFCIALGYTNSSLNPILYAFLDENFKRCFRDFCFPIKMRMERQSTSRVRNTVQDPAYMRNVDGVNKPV
Kappa-type opioid receptor (Rattus norvegicus), sequence (P34975 whole entry): as the sequence (P33534 whole entry) above, with D11E, S17A, S51P, A308V counted along it

SMILES	ED50 (Rattus norvegicus; [5]) [mg/kg]	Ki [1] [nM]	AD50 [2] [mg/kg]	AD50 [3] [mg/kg]	Ki (Mu-type opioid receptor) [nM]	AD50 [4] [mg/kg]	ED50 (Rattus norvegicus) [mg/kg]
C[C@H]1CN(CCC(=O)C2CCCCC2)CC[C@@]1(C)c1cccc(O)c1	0.13	3.9	0.26	0.12	0.34	–	–
C[C@H]1CN(CCCC2CCCC2)CC[C@@]1(C)c1cccc(O)c1	1.2	3.4	0.13	0.12	0.37	0.79	–
C[C@H]1CN(CCC(O)c2cccs2)CC[C@@]1(C)c1cccc(O)c1 (some centres undefined)	0.07	–	–	–	–	–	–
CC(C)CCCCN1CC[C@@](C)(c2cccc(O)c2)[C@@H](C)C1 (stereo in doubt; 21) [listing 1 of 2 here]	–	5.9	–	–	0.46	–	0.06
C[C@H]1CN(CCC(O)C2CCCCC2)CC[C@@]1(C)c1cccc(O)c1 (some centres undefined)	0.05	4.8	0.14	0.07	0.29	0.49	–
CC(C)C(O)CCN1CC[C@@](C)(c2cccc(O)c2)[C@@H](C)C1 (some centres undefined)	0.65	6.9	0.35	0.14	2.6	0.17	–
C[C@H]1CN(CCC2CCCCC2)CC[C@@]1(C)c1cccc(O)c1	3.6	2.3	0.12	0.1	0.65	0.69	–
CC(C)CCCCN1CC[C@](C)(c2cccc(O)c2)[C@H](C)C1	0.14	3.04	0.89	0.35	1.36	4.75	–
C[C@H]1CN(CCCC2CCCCC2)CC[C@@]1(C)c1cccc(O)c1	0.12	2.3	0.19	0.35	0.49	1	–
CCCCCCN1CC[C@@](C)(c2cccc(O)c2)[C@@H](C)C1 (stereo in doubt; 37) [listing 1 of 2 here]	–	–	0.22	0.26	–	0.86	–
C[C@H]1CN(CC2CCCCC2)CC[C@@]1(C)c1cccc(O)c1	> 20	29	0.47	1.1	17	4.6	–
C=CCN1CC[C@]23c4c5ccc(O)c4O[C@H]2C(=O)CC[C@@]3(O)[C@H]1C5 [NALOXONE]	1.2	–	–	–	–	–	–
C[C@H]1CN(CC[C@@H](O)C2CCCCC2)CC[C@@]1(C)c1cccc(O)c1	0.16	11.4	0.36	0.03	2.4	1.1	–
C[C@H]1CN(CCCc2ccsc2)CC[C@@]1(C)c1cccc(O)c1	0.06	–	0.24	0.12	–	1.9	–
CC(C)CCCCN1CC[C@@](C)(c2cccc(O)c2)[C@@H](C)C1 (stereo in doubt; 21) [listing 2 of 2 here]	–	–	0.24	0.58	–	0.39	–
C[C@H]1CN(CCC(O)c2ccccc2)CC[C@@]1(C)c1cccc(O)c1 (some centres undefined)	0.5	–	0.92	0.05	1	2.5	–

SMILES	ED50 (Rattus norvegicus; [5]) [mg/kg]	Ki [1] [nM]	AD50 [2] [mg/kg]	AD50 [3] [mg/kg]	Ki (Mu-type opioid receptor) [nM]	AD50 [4] [mg/kg]	ED50 (Rattus norvegicus) [mg/kg]
C[C@H]1CN(C)CC[C@@]1(C)c1cccc(O)c1	4.1	–	> 5	–	–	> 5	–
CC(C)CCCCN1CC[C@@](C)(c2cccc(O)c2)[C@@H](C)C1 (stereo in doubt; 39) [listing 1 of 2 here]	–	1.91	–	–	0.89	–	0.14
CCCCCCN1CC[C@](C)(c2cccc(O)c2)[C@H](C)C1	1.17	–	0.29	0.21	5.61	1.34	–
C[C@H]1CN(CCC2C=CCC2)CC[C@@]1(C)c1cccc(O)c1 (some centres undefined)	0.44	1	0.12	0.11	12	1.4	–
C=C(C)CCCN1CC[C@@](C)(c2cccc(O)c2)[C@@H](C)C1	0.29	21	0.095	0.077	0.17	0.39	–
C[C@H]1CN(CCCc2ccccc2)CC[C@@]1(C)c1cccc(O)c1	1.3	–	5.3	–	–	–	–
C[C@@H]1CN(CC[C@H](O)C2CCCCC2)CC[C@]1(C)c1cccc(O)c1	0.11	6.5	0.24	0.13	–	1.6	–
C[C@H]1CN(CCC(O)C2CCCC2)CC[C@@]1(C)c1cccc(O)c1 (some centres undefined)	0.09	5.5	0.08	0.04	0.41	0.99	–
CC(C)CCCN1CC[C@@](C)(c2cccc(O)c2)[C@@H](C)C1	2.1	9.6	0.073	0.11	0.29	0.39	–
CC(C)CCCCN1CC[C@@](C)(c2cccc(O)c2)[C@@H](C)C1 (stereo in doubt; 39) [listing 2 of 2 here]	–	–	0.22	0.08	–	1.31	–
C[C@H]1CN(CCCc2cccs2)CC[C@@]1(C)c1cccc(O)c1 (stereo in doubt; 29) [listing 1 of 2 here]	–	–	–	0.22	–	1	–
C[C@H]1CN(CCCc2cccs2)CC[C@@]1(C)c1cccc(O)c1 (stereo in doubt; 29) [listing 2 of 2 here]	0.07	–	–	–	–	–	–
CCCCCCN1CC[C@@](C)(c2cccc(O)c2)[C@@H](C)C1 (stereo in doubt; 16)	–	–	–	–	–	–	0.51
CCCCCCN1CC[C@@](C)(c2cccc(O)c2)[C@@H](C)C1 (stereo in doubt; 37) [listing 2 of 2 here]	–	–	–	–	1.1	–	0.19
C[C@@H]1CN(CCCc2cccs2)CC[C@]1(C)c1cccc(O)c1	0.4	–	0.65	0.24	–	1.66	–
C[C@H]1CN(CCCc2cccs2)CC[C@@]1(C)c1cccc(O)c1 (stereo in doubt; 41)	–	–	–	–	–	1.18	–
